The values that follow come from ChEMBL document CHEMBL4138089, “Novel Imidazo[4,5-c][1,2,6]thiadiazine 2,2-dioxides as antiproliferative trypanosoma cruzi drugs: Computational screening from neural network, synthesis and in vivo biological properties” (Eur J Med Chem, 2017).

Broadly, the IC50 is the concentration needed to halve the response being measured. In general, inhibition refers to the drop in the measured response relative to a control, in per cent. A high value points to strong suppression.

Data set [1] deals with Trypanosoma cruzi. Put plainly: Antitrypanosomal activity against Trypanosoma cruzi Tulahuen 2 epimastigotes after 5 days. In kind it is functional, organism-based. As to conditions: Tulahuen 2, 120 h.
Data set [2] has as its system Trypanosoma cruzi. The data set is described as follows: Growth inhibition of Trypanosoma cruzi Tulahuen 2 epimastigotes at 25 uM after 5 days relative to control. In kind it is functional. As to conditions: Tulahuen 2, 120 h, read-out: GI.
Data set [3] relates to Trypanosoma cruzi. Put plainly: Antitrypanosomal activity against bloodstream forms of Trypanosoma cruzi Y infected in NMRI mouse assessed as mouse survival at 100 mg/kg, po administerd for 5 consecutive days starting from day 5 post infection. As to conditions: 720 h.
The test system of data set [4] is Salmonella typhimurium. The data set is described as follows: Genotoxicity in Salmonella typhimurium TA98 up to 500 ug/plate in presence of mouse liver S9 fraction by Ames test. It is filed as toxicity, organism-based. Particulars: salmonella enterica subsp. enterica serovar typhimurium. Put shortly:
(§1)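 TA98 by direct plate incorporation on minimal glucose agar with Vogel-Bonner E; toxicity to the strain checked first. Compounds in DMSO, in triplicate, top dose 500 µg/plate; ± Aroclor-induced mouse liver S9 (500 µL). Positive controls 4-nitro-o-phenylenediamine 20.0 µg/plate (no S9), 2-aminofluorene 10.0 µg/plate (S9); DMSO negative. Manual revertant counts, mean of two experiments ±SD; mutagenic if ≥2× negative control at two consecutive doses.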
For orientation: The Ames test uses bacterial strains that need an amino acid and regain growth without it when mutated back.

A further data set concerns the target Cruzipain (Trypanosoma cruzi, UniProt P25779). Put plainly: Inhibition of Trypanosoma cruzi cruzipain using Bz-Pro-Phe-Arg-p-NA as a chromogenic substrate preincubated for 10 mins followed by substrate addition measured for 5 mins by spectrophotometry. Put shortly:
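Cruzipain preincubated 10 min at ambient temperature in 50 mM Tris-HCl pH 7.6 with 10 mM mercaptoethanol and 25, 50 or 100 μM inhibitor (DMSO). Controls carry the same DMSO level and define 100% activity.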

Data set [5] relates to Trypanosoma cruzi. Put plainly: Growth inhibition of Trypanosoma cruzi clone CL B5 amastigotes harboring lacZ derived from infected mouse NCTC-929 cells at 25 uM after 7 days by beta-galactosidase reporter gene assay relative to control. In kind it is functional. Particulars: clone CL B5, NCTC-929, 168 h, read-out: GI. Put shortly: (§2)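 NCTC-929 fibroblasts seeded 10,000 cells/well in MEM, attached 2-3 h at 37°C, 5% CO2, then infected with NCTC-929-derived CL-B5 lacZ trypomastigotes (1:6 cells:parasites) for 24 h at 33°C. Washed in PBS, drug in DMSO added in fresh medium, 7 days at 33°C. CPRG (400 µM, pH 7.4, 3% Triton X-100) added, 3 h at 37°C, A595. PGIa computed against infected untreated wells after subtracting uninfected-cell background. IC50a derived from PGIa.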
For orientation: In a reporter assay the amount or activity of a reporter protein is the signal.

Another data set concerns J774. The data set is described as follows: Cytotoxicity against mouse J774 cells assessed as reduction in cell viability after 48 hrs by MTT assay. As to conditions: J774, 48 h. In kind it is cell-based. Put shortly: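 J774 macrophages, 37°C, 5% CO2, 48 h with compounds in DMSO at 100, 200 and 400 μM. Viability from mitochondrial activity by MTT/formazan.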
Background: Tetrazolium assays rely on reduction of a dye to a coloured formazan, in cell work by metabolically active cells.

The test system of data set [6] is Trypanosoma cruzi. The data set is described as follows: Antitrypanosomal activity against Trypanosoma cruzi clone CL B5 epimastigotes at 25 uM after 72 hrs by beta-galactosidase reporter gene assay. In kind it is functional, organism-based. As to conditions: clone CL B5, 72 h.
In data set [7] the test system is Trypanosoma cruzi. Put plainly: Growth inhibition of Trypanosoma cruzi clone CL B5 epimastigotes at 25 uM after 72 hrs by beta-galactosidase reporter gene assay relative to control. In kind it is functional. Particulars: clone CL B5, 72 h, read-out: GI.
In another data set the test system is L929. Put plainly: Cytotoxicity against mouse NCTC-929 cells assessed as reduction in cell viability after 48 hrs by resazurin dye-based assay. Particulars: L929, 48 h. Put shortly: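 NCTC-929 fibroblasts, 15,000 cells/well in MEM, attached 3 h at 37°C/5% CO2, then compounds in fresh medium 48 h. Resazurin (2 mM stock in PBS, pH 7.0) added for 3 h more; fluorescence ex 535/em 590 nm. Growth and medium controls on each plate.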

Data set [8] is described as follows: Selectivity index, ratio of IC50 for mouse J774 cells to IC50 for Trypanosoma cruzi Tulahuen 2 epimastigotes. In kind it is toxicity. As to conditions: J774 cells versus Trypanosoma cruzi Tulahuen 2 epimastigotes, read-out: Ratio IC50.
In the next data set the test system is Mus musculus. The data set is described as follows: Antitrypanosomal activity against bloodstream forms of Trypanosoma cruzi Y infected in NMRI mouse assessed as decrease in number of blood trypomastigotes at 100 mg/kg, po administerd for 5 consecutive days starting from day 5 post infection measured from 4th day of treatment. It is filed as functional, organism-based.

Data set [9] deals with Salmonella typhimurium. Put plainly: Genotoxicity in Salmonella typhimurium TA98 up to 500 ug/plate in absence of mouse liver S9 fraction by Ames test. In kind it is toxicity, organism-based. Particulars: salmonella enterica subsp. enterica serovar typhimurium. Put shortly: as §1
The nature of data set [10]: Selectivity index, ratio of IC50 for mouse NCTC-929 cells to IC50 for Trypanosoma cruzi clone CL B5 epimastigotes. Particulars: read-out: Ratio IC50. In kind it is toxicity.
Data set [11] concerns the target Cruzipain (Trypanosoma cruzi) (UniProt P25779). Put plainly: Inhibition of Trypanosoma cruzi cruzipain at 100 uM using Bz-Pro-Phe-Arg-p-NA as a chromogenic substrate preincubated for 10 mins followed by substrate addition measured for 5 mins by spectrophotometer relative to control. Put shortly: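 Cruzipain preincubated 10 min at ambient temperature in 50 mM Tris-HCl pH 7.6 with 10 mM mercaptoethanol and 25, 50 or 100 μM inhibitor (DMSO). Bz-Pro-Phe-Arg-p-NA then added at 150 μM final, A410 followed for 5 min. Controls carry the same DMSO level and define 100% activity.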

In data set [12] the test system is Trypanosoma cruzi. Put plainly: Antitrypanosomal activity against Trypanosoma cruzi clone CL B5 amastigotes harboring lacZ infected in mouse NCTC-929 cells after 7 days by beta-galactosidase reporter gene assay. In kind it is functional, organism-based. Particulars: clone CL B5, NCTC-929, 168 h. Put shortly:
as §2

Calls of active or inactive are those of the source. No cut-off for these calls is given here. Some results are limits rather than exact numbers.

Cruzipain, sequence (P25779 whole entry): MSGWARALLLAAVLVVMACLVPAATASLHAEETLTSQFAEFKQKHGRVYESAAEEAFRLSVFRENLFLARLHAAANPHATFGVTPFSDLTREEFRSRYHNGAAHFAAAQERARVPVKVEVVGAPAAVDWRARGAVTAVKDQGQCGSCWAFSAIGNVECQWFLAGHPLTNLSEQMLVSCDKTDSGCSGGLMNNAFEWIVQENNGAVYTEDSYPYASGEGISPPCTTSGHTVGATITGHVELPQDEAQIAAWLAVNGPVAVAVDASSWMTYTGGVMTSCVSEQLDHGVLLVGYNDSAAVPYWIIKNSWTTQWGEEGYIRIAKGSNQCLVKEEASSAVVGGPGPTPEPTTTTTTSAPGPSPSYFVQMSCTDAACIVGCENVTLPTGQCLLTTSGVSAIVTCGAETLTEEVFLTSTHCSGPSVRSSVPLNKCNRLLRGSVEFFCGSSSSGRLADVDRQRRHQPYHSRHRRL
Cruzipain (Trypanosoma cruzi), sequence (P25779 123-467 limits assumed): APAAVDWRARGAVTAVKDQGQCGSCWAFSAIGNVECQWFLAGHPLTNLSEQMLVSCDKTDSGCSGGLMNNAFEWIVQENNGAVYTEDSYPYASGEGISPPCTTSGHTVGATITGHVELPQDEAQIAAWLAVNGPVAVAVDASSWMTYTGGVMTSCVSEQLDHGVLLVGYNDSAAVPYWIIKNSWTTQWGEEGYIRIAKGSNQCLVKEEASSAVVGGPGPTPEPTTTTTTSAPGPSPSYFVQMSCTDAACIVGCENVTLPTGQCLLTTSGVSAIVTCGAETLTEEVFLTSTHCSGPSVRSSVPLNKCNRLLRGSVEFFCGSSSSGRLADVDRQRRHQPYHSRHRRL

`NC1=NS(=O)(=O)Nc2nc(-c3ccccc3F)[nH]c21` registered an IC50 with Trypanosoma cruzi [1] of 20.2 µM. For the same molecule, the inhibition of growth at 25 µM with Trypanosoma cruzi [2] is 57.8%.
Regarding `NC1=NS(=O)(=O)N(Cc2ccccc2)c2nc(-c3ccccc3)n(Cc3ccccc3)c21`, the survival at 100 mg/kg in the data set on Trypanosoma cruzi [3] was 87.5%. The IC50 is 4.5 µM in the data set with Trypanosoma cruzi [1]; 81 µM against Cruzipain; 100 µM in the data set on J774; 3.6 µM in the data set on Trypanosoma cruzi [6]; less than 64 µM in the data set on L929. Also, the Activity entry in the data set on Salmonella typhimurium [4] and in the data set with Salmonella typhimurium [9] was “Non-Toxic” in each case. In addition, the inhibition of growth at 25 µM in the data set on Trypanosoma cruzi [5] amounted to 90.2%; in the data set with Trypanosoma cruzi [2], 100%; with Trypanosoma cruzi [7], 60.8%. The values for the selectivity ratio in data set [8] and in [10] were 22 and less than 17.8, respectively. Also, the result in the data set with Mus musculus was Active.
Turning to `NC1=NS(=O)(=O)Nc2nc(C3CCCCC3)[nH]c21`, the concentration for half-maximal inhibition (IC50) with Trypanosoma cruzi [1] is 12.7 to 16.2 µM; against Cruzipain it was 12 µM; with Trypanosoma cruzi [6], 2.5 µM; in the data set on L929, greater than 256 µM. In addition, the inhibition of growth at 25 µM turned out to be 0% in the data set with Trypanosoma cruzi [5], 72.3% in the data set on Trypanosoma cruzi [2] and 54.8% in the data set with Trypanosoma cruzi [7]. Further, the selectivity ratio is greater than 25 in [8] and greater than 102 in data set [10]. Besides, the outcome with Mus musculus was inactive.
In turn, `NC1=NS(=O)(=O)Nc2nc(C3CCOC3)[nH]c21` (stereo unspecified) returned an IC50 in the data set with Trypanosoma cruzi [1] of 20.3 µM. In addition, the inhibition of growth at 25 µM in the data set with Trypanosoma cruzi [2] worked out at 56.4%.
Take `CN1c2nc(-c3ccccc3)[nH]c2C(N)=NS1(=O)=O`: the IC50 is 16.7 µM with Trypanosoma cruzi [1], 128 µM with J774 and greater than 25 µM in the data set on Trypanosoma cruzi [6]. Besides, the Activity result with Salmonella typhimurium [4] and in the data set with Salmonella typhimurium [9] was “Non-Toxic” throughout. Besides, the inhibition of growth at 25 µM in the data set on Trypanosoma cruzi [2] came to 58%; in the data set with Trypanosoma cruzi [7] it was 11.3%. In data set [11], this molecule displayed an inhibition of 27.4%. The selectivity ratio in [8] is 7.7.
With `NC1=NS(=O)(=O)Nc2nc(-c3ccsc3)[nH]c21`, the IC50 in the data set on Trypanosoma cruzi [1] is 22.2 µM. The inhibition of growth at 25 µM in the data set with Trypanosoma cruzi [2] came to 51.3%.
`CCc1nc2c([nH]1)C(N)=NS(=O)(=O)N2` came in with an IC50 with Trypanosoma cruzi [1] of 28.5 µM. The inhibition of growth at 25 µM in the data set on Trypanosoma cruzi [2] worked out at 43%.
Consider `NC1=NS(=O)(=O)N(Cc2ccc(Cl)cc2)c2nc(-c3ccccc3F)[nH]c21`, for which the IC50 was 7 µM with Trypanosoma cruzi [1], 86 µM against Cruzipain, less than 100 µM in the data set with J774 and greater than 25 µM with Trypanosoma cruzi [6]. Further, the inhibition of growth at 25 µM stood at 86.3% in the data set on Trypanosoma cruzi [2] and 42.1% in the data set with Trypanosoma cruzi [7]. For the same molecule, in [8], the selectivity ratio was less than 14.2.
In the data set on Trypanosoma cruzi [1], `CN1c2nc(-c3ccsc3)[nH]c2C(N)=NS1(=O)=O` came in with an IC50 of 26.2 µM. In addition, the inhibition of growth at 25 µM in the data set on Trypanosoma cruzi [2] came out at 46.3%.
For `NC1=NS(=O)(=O)Nc2nc(-c3cccnc3)[nH]c21`, in that order: greater than 25 µM and 37.5%.
In the same order, the values of `NC1=NS(=O)(=O)Nc2[nH]c(-c3ccccc3)nc21` are greater than 25 µM and 39.6%.
Regarding `NC1=NS(=O)(=O)Nc2nc(CCc3ccccc3)[nH]c21`, the IC50 in the data set with Trypanosoma cruzi [1] was 11.5 µM; in the data set with J774, greater than 400 µM; in the data set with Trypanosoma cruzi [6], 17.5 µM; in the data set with L929, greater than 256 µM. The inhibition of growth at 25 µM in the data set on Trypanosoma cruzi [2] worked out at 73.6%; with Trypanosoma cruzi [7] it was 51.1%. This molecule also displayed an inhibition in data set [11] of 39%. The selectivity ratio in [8] was greater than 34.8; in data set [10], greater than 14.6.
As for `CC1CS(=O)(=O)CCN1/N=C/c1ccc([N+](=O)[O-])o1` (stereo unspecified) [NIFURTIMOX], the inhibition of growth at 25 µM in the data set with Trypanosoma cruzi [5] was determined as 100%; in the data set with Trypanosoma cruzi [7], 82.2%. The 50% inhibitory concentration (IC50) in the data set with L929 was greater than 256 µM; with Trypanosoma cruzi [12], less than 500 nM. Moreover, the selectivity ratio was 41 in [8] and greater than 71.1 in data set [10].
For `O=C(Cn1ccnc1[N+](=O)[O-])NCc1ccccc1` [BENZNIDAZOLE], the inhibition of growth at 25 µM in the data set on Trypanosoma cruzi [5] stood at 100%; in the data set on Trypanosoma cruzi [7] it was 49%. The IC50 was greater than 256 µM in the data set with L929 and 800 nM in the data set on Trypanosoma cruzi [12]. Besides, the selectivity ratio in data set [10] is greater than 9.4.
On to `Cc1nc2c([nH]1)C(N)=NS(=O)(=O)N2`, for which the IC50 in the data set with Trypanosoma cruzi [1] is greater than 25 µM. Moreover, the inhibition of growth at 25 µM in the data set on Trypanosoma cruzi [2] was 38.7%.
In the same order, the values of `NC1=NS(=O)(=O)N(Cc2ccc(Cl)cc2)c2nc(C3CCCCC3)[nH]c21` are greater than 25 µM and 0%.
In the same order, the values of `NC1=NS(=O)(=O)Nc2nc(C3CCCC3)[nH]c21` are 28.9 µM and 42.2%.
Take `CN(C)c1ccc(-c2nc3c([nH]2)C(N)=NS(=O)(=O)N3)cc1`: the midpoint of inhibition in the data set with Trypanosoma cruzi [1], the IC50, lay at 28.5 µM. Moreover, the inhibition of growth at 25 µM in the data set with Trypanosoma cruzi [2] was 42.8%.
Regarding `NC1=NS(=O)(=O)Nc2nc(Cc3ccccc3)[nH]c21`, the IC50 with Trypanosoma cruzi [1] is 12.7 to 16.2 µM; at Cruzipain it was 23 µM; with Trypanosoma cruzi [6], greater than 25 µM. The Activity result in the data set on Salmonella typhimurium [4] and with Salmonella typhimurium [9] was “Non-Toxic” throughout. Besides, the inhibition of growth at 25 µM in the data set on Trypanosoma cruzi [2] stood at 59.7%; in the data set on Trypanosoma cruzi [7], 17.7%. The selectivity ratio in data set [8] was greater than 31.
In turn, `NC1=NS(=O)(=O)N(Cc2ccccc2)c2nc(-c3ccccc3)[nH]c21` came in with an IC50 in the data set with Trypanosoma cruzi [1] of 29.5 µM. The inhibition of growth at 25 µM in the data set with Trypanosoma cruzi [2] came to 41.6%.
In the same order, the values of `NC1=NS(=O)(=O)Nc2nc(-c3ccc([N+](=O)[O-])o3)[nH]c21` are greater than 25 µM and 31.3%.
For `NC1=NS(=O)(=O)N(Cc2ccccc2)c2nc(C3CCCCC3)n(Cc3ccccc3)c21`, in that order: 28.7 µM and 45.7%.
